# Experimental data gathered from unrelated publications.
# Target: Wee1-like protein kinase (WEE1, Homo sapiens, UniProt P30291)
Compound,assay,setting,remaining binding [%]
CC(C)CC(=O)N1CCc2nc(-c3ccc(Br)cc3)nc(N(C)Cc3ccccc3)c2C1,"cell-free assay, competition with immobilised ligand",0.1 µM,100
COc1cnc(Nc2cccc(S(N)(=O)=O)c2)nc1N1CCN(c2ccccc2)C(=O)C1,"binding, competition with immobilised ligand",1 µM,98
C[C@@H](c1ccc(-n2cnc3c(N)ncnc32)cc1)N1CCc2nn(C)c(Cc3ccccc3)c2C1=O,"binding, competition with immobilised ligand",0.1 µM,85
CN(c1ccnc(CNc2nc(Nc3ccc4c(c3)CC(=O)N4)ncc2C(F)(F)F)n1)S(C)(=O)=O,"cell-free assay, competition with immobilised ligand",1 µM,13
O=C(c1ccc(Nc2ncc(Cl)c(-c3ccc(Cl)s3)n2)cc1)N1CCC(N2CCCC2)CC1,"binding, competition with immobilised ligand",1 µM,11
O=C(Nc1c[nH]nc1C(=O)NC1CCNCC1)c1cc(F)cc(F)c1,"binding, competition with immobilised ligand",1 µM,100
Cc1c[nH]c2nccc(Oc3c(F)cc(Nc4cc(Cl)nc(N)n4)cc3F)c12,"cell-free assay, competition with immobilised ligand",0.1 µM,100
COc1ccnn2ncc(-c3ccnc(N(C)C)n3)c12,binding,1 µM,100
CCN1CCN(Cc2ccc(C(=O)Nc3ccc(C)c(Oc4ccc5c(c4)CC(=O)N5)c3)cc2C(F)(F)F)CC1,"binding, competition with immobilised ligand",1 µM,100
CN(C)c1ncc(F)c(-c2cnn3ncccc23)n1,binding,1 µM,100
CN1CCN(c2cnc3c(C4CCN(C(=O)c5ccc(OC(F)(F)F)cc5N)CC4)ncnc3c2)CC1,"cell-free assay, competition with immobilised ligand",1 µM,96
COc1cnc(Nc2cccc(S(N)(=O)=O)c2)nc1N1CCN(c2ccccc2)CC1,"binding, competition with immobilised ligand",1 µM,100
c1cnn2ncc(-c3ccnc(N4CCC45COC5)n3)c2c1,binding,1 µM,92
FC(F)(F)Oc1cccc(-c2cnc3ccc(-c4ccncc4)nn23)c1,"binding, competition with immobilised ligand",5 µM,90
N[C@H]1CCN(c2nccc(-c3cnn4ncccc34)n2)C1,binding,1 µM,68
O=C(NCCCN1CCOCC1)c1ccc(Nc2nccc(-c3cc4ccccc4s3)n2)cc1,"binding, competition with immobilised ligand",1 µM,67
CCC(=O)N[C@H]1CC[C@@H](C(=O)N(C)c2ccc(-c3nc4ccccc4o3)cc2)C1,"cell-free assay, competition with immobilised ligand",1 µM,100
c1cncc(-c2cccc(Nc3nccc(NC4CCCCC4)n3)c2)c1,"binding, competition with immobilised ligand",10 µM,90
C[C@H]1CCN(c2nccc(-c3cnn4ncccc34)n2)C1,binding,1 µM,100
O=C(c1ccc(Nc2ncc(Cl)c(-c3cc4ccccc4s3)n2)cc1)N1CCC(N2CCCC2)CC1,"binding, competition with immobilised ligand",1 µM,11
O=C(O)[C@@H]1[C@@H](Cn2nnc3ccccc3c2=O)CC[C@H]1C(=O)c1ccc(OCCC2CCOCC2)cc1,"cell-free assay, competition with immobilised ligand",1 µM,93
CC1CCCN1c1nccc(-c2cnn3ncccc23)n1 (stereo not shown),binding,1 µM,100
